An excerpt weighted towards active compounds, which were near 1.6% of everything screened.
PPC-1+TRAIL kill: kills PPC-1 cancer cells in the presence of TRAIL | PPC-1 cells + TRAIL, ATPLite viability luminescence | cell killing (% activity), % at 4 µM or 5 µM | actives 0.41% (n = 220,000);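 active = cell killing above 50% in the first pass at 4 µM, then a duplicate retest at 5 µM averaging 50% or more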;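 also: plate controls were cells with TRAIL plus DMSO for no effect and medium-only wells lacking cells for full effect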
TRAIL sens C8: caspase-8 TRAIL sensitization; NB7+C8 cells + TRAIL, ATPlite viability luminescence; inhibition (viability loss, TRAIL sensitization), % at 10 µM; actives 1% (n = 360,000);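 active = compounds causing at least 50% loss of cell viability in the single-dose screen, relative to plate controls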
FLuc inh counter: inhibits firefly luciferase, flagging false hits in luciferase inhibition screens. inhibition, % at 10 µM. actives 1.5% (n = 200,000). ATPLite firefly luciferase biochemical luminescence, 10 min. P08659. AID 1006;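 active = inhibition above about 50% when tested at 10 µM, limit read from the data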
Target sequence (P08659 whole entry, looked up): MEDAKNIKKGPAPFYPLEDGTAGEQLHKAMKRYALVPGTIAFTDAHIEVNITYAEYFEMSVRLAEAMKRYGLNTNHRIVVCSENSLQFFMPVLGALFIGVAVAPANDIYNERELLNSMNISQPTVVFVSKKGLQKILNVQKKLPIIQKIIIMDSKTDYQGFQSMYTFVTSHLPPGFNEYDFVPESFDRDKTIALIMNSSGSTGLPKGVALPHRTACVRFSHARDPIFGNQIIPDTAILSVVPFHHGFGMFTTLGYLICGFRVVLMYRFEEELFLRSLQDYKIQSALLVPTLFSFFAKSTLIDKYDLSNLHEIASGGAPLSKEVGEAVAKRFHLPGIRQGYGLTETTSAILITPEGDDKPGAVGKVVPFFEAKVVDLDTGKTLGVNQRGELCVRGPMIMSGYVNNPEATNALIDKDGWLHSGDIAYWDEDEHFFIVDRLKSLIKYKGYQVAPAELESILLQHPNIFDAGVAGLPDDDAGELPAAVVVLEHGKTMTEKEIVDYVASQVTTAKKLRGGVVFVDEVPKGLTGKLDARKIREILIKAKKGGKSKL
FLuc act counter: affects firefly luciferase, flagging false hits in luciferase stimulation screens. P08659. ATPlite luciferase biochemical, luminescence, 10 min; 0 = ATP-free wells, 1 = DMSO control. activation factor at 10 µM. 200,000 tested, under 10 active. AID 1027;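 active = luciferase activation factor, scaled between plate controls, of at least 2 with compound at 10 µM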
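Assay system: Luciferase/luciferin reagent mix; Medium: PBS as buffer for the ATP substrate; Dosing: test compounds dosed from 2 mM stocks in 100% DMSO; Times: 10 min, room temperature; Signal: luminescence from luciferase reaction; Read-out: luciferase activation; Controls: No-ATP low control, compound-free enzyme-plus-ATP high control.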
PPC-1 tox: PPC-1 cell cytotoxicity | shares compounds with PPC-1+TRAIL kill | PPC-1 viability, ATPlite luminescence, overnight | cytotoxicity, % at 5 µM | actives 50% (n = 1,200) | AID 1447;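 active = reconfirmed compounds whose average cytotoxicity reaches 50% or more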;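 also: 0% = DMSO-treated cells and 100% = wells holding medium but no cells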
Numbers without * were called inactive; / = not tested or not shown.

SMILES	PPC-1+TRAIL kill	TRAIL sens C8	FLuc inh counter	FLuc act counter	PPC-1 tox
Nc1c(C(=O)NCCN2CCOCC2)c2nc3ccccc3nc2n1CCc1ccccc1F	-7	16	-10	1.1	17
COc1cccc(/C=N/Nc2nccnc2Cl)c1O	45	72*	84*	0.2	50
Cn1cc(CC(=O)N2CCN(c3ccc(Cl)cc3)CC2)c2ccccc21	-8	-19	-2	1	3
O=C1/C(=C/c2ccc(N3CCOCC3)o2)SC(=Nc2ccccc2)N1CCc1c[nH]c2ccccc12	-12	34	-5	1	-6
CNC(=O)CS(=O)CC(=O)Nc1cc(OCCOC)c(Cl)cc1Cl (centres undefined)	9	-7	-5	1	/
COc1ccc(C(=O)Nc2ccc3c(c2)OCCO3)c(OC)c1	/	46	/	/	/
CN(c1cccc(NC(=O)c2ccc(C(C)(C)C)cc2)c1)S(C)(=O)=O	41	73*	80*	0.2	53*
Cc1ccc(-c2nn(-c3ccccc3)cc2/C=N/NC(=O)c2ccncc2)o1	29	18	-4	1	27
COC(=O)c1ccc(Nc2nc(C)cc(=O)[nH]2)cc1	3	-4	0	1	15
O=C(/C=C/c1ccccc1)Nc1cccc(C(=O)O)c1	64*	81*	92*	0.1	61*
CCOC(=O)CSc1ncnc2c1cnn2-c1ccc(C)cc1	28	6	7	0.9	22
O=c1c(O)c(-c2cccs2)oc2ccc(Cl)cc12	2	11	-3	1	6
CCOC(=O)c1cnc2c(-c3ccccc3)cnn2c1N	53*	66*	75*	0.3	55*
COc1cc(SC)ccc1C(=O)Nc1ccc2c(c1)OCO2	42	38	72*	0.3	40
CCOc1cc(/C=N/Nc2nn3cnnc3c3ccccc23)ccc1O	56*	73*	/	/	59*
COc1ccc(Cl)cc1-c1nc(SCC(=O)N(C)CCC#N)n[nH]1	-10	-5	-4	1	-10
O=C(NCc1ccco1)C1CC(=O)N(c2ccc(O)cc2)C1 (centres undefined)	-18	2	-8	1.1	8
Nc1nc(CCl)nc(N(c2ccccc2)c2ccccc2)n1	90*	93*	/	/	90*
Cn1cnnc1SCCn1c(N2CCCCC2)nc2c1c(=O)[nH]c(=O)n2C	5	-16	-3	1	4
COc1ccc(S(=O)(=O)Nc2ccc(O)c3ccccc23)cc1	16	19	-1	1	4
CCN(CC)c1ccc(C2N(C(=O)N3CCOCC3)CCN2S(=O)(=O)c2ccc(C)cc2)cc1 (centres undefined)	12	-3	-6	1.1	9
C#CCOc1ccccc1C(N)=O	6	12	/	/	/
Cc1ccc(C(=O)Nc2ccc(O)c(C(=O)O)c2)o1	-1	-1	2	1	-7
CCOc1ccc(C2C(C#N)=C(N)SC(N)=C2C#N)cc1OCC	5	18	-11	1.1	9
COc1ccc(C(=O)O/N=C(\N)c2ccc(OC)c(OC)c2)c(OC)c1	/	17	/	/	/
SMILES	PPC-1+TRAIL kill	TRAIL sens C8	FLuc inh counter	FLuc act counter	PPC-1 tox
CCc1ccccc1N(CC(=O)Nc1cccc(N(C)S(C)(=O)=O)c1)S(C)(=O)=O	9	1	-4	1	18
C(=C\c1nc2ccccc2[nH]1)/c1ccccc1	88*	86*	94*	0.1	88*
Cc1nc2cc(NC(=O)Nc3nccs3)ccc2n1C	54*	66*	81*	0.2	51*
Nc1c2c(nc3ccccc13)CCCC2	3	-4	-8	1.1	/
C=C1[C@@H](OC(C)=O)C=C[C@@]2(C)C=CC(=O)[C@@](C)(OC(C)=O)[C@@H]2[C@@H](OC(C)=O)[C@]2(O)[C@@H](C)C(=O)O[C@H]2[C@H]1Cl	/	6	/	/	/
COC(=O)c1ccc(NC(C)C(=O)OC)c([N+](=O)[O-])c1 (centres undefined)	-12	-3	-4	1	/
COc1ccc(-c2n(Cc3ccccc3)c3ccccc3[n+]2Cc2ccccc2)cc1	8	25	-1	1	5
C=CCn1c(-c2ccc(OC)cc2)nc2nc3ccccc3nc21	-7	27	6	0.9	2
COc1cccc(CN2CCNC(=O)C2CC(=O)NCCOc2cccnc2)c1 (centres undefined)	7	-7	-1	1	/
Cc1ccc(-c2nnc(CN3CCCCC3C)o2)cc1 (centres undefined)	/	2	/	/	/
O=c1c2c(-c3ccccc3)csc2nc2c3ccccc3c(NCCN3CCOCC3)nn12	-6	72*	0	1	6
Cc1[nH]n(-c2ccccc2)c(=O)c1/C=N/Nc1nncc(-c2ccccc2)n1	63*	58*	85*	0.1	58*
CC(C)Cc1cc(C(=O)Nc2cccc(O)c2)no1	63*	64*	/	/	61*
Cc1cc(N/N=C/c2ccc(F)cc2)nc(-n2nc(C)cc2C)n1	8	6	/	/	/
COc1ccc(N/N=C/c2c(C(=O)O)ccc3ccccc23)cc1	43	-7	/	/	38
Clc1nccnc1N/N=C/c1ccc(Br)cc1	/	-1	/	/	/
COc1cc(SC)ccc1C(=O)Nc1ncc(C)s1	73*	80*	93*	0.1	76*
Cc1csc(N/N=C/c2ccccn2)n1	39	73*	92*	0.1	32
CC1CCN(Cc2nnnn2CCCC(=O)NCCc2cnn(C)c2)CC1	/	-8	/	/	/
CCCSc1cc(NCCOC(=O)CCC)c([N+](=O)[O-])c2nonc12	11	-5	-5	1.1	/
Nc1[nH]n(-c2ccccc2)c(=O)c1N=Nc1ccc2c(c1)OCCO2	45	55*	76*	0.2	42
O=C(c1ccc2c3n(nc2c1)-c1ccccc1CO3)N1CCCCC1	58*	70*	/	/	60*
NNc1nc(-c2ccccc2Cl)nc2ccccc12	/	0	/	/	/
CC1(C(=O)OCC(=O)Nc2nc(-c3ccc(F)c(F)c3)cs2)CC1(Cl)Cl (centres undefined)	/	11	/	/	/
CC(C)N1CCN(c2ccncc2S(=O)(=O)N2CCN(C)CC2)CC1	/	-12	/	/	/
SMILES	PPC-1+TRAIL kill	TRAIL sens C8	FLuc inh counter	FLuc act counter	PPC-1 tox
COc1ccc(OC)c(NC(=O)CCc2c[nH]c3ccccc23)c1	14	-11	-5	1.1	/
Cc1ccc(C(=O)N(C)c2ccc(OCC(=O)N3c4ccc(C)cc4C4CN(C)CCC43)cc2)cc1 (centres undefined)	52*	52*	88*	0.1	46
C[C@@H](CO)NC(=O)c1ccc2c3n(nc2c1)-c1ccccc1CO3	89*	91*	/	/	91*
Cc1ccc(C(=O)Nc2nc(=O)n(C(=O)c3ccccc3Cl)s2)cc1	12	-5	18	0.8	/
Cc1ccc(NC(=S)Nc2cccc3cnccc23)cc1	27	3	4	1	/
Cc1ccc(-c2sc(C(=O)NN)c(C)c2C#N)cc1	73*	34	/	/	76*
c1ccc(-n2nnc3c(N4CCOCC4)ncnc32)cc1	44	66*	84*	0.2	46
CN1CC(c2ccccn2)C2(SC(=S)N(Cc3ccccc3)C2=O)C12C(=O)Nc1ccccc12 (centres undefined)	-2	2	-6	1.1	/
CN(C)c1ccc(/C=N/N2C(=O)c3ccccc3C2=O)cc1	7	10	/	/	/
CC(C)(C)C1=C(C#N)C(c2cc3c(cc2Br)OCO3)C(C#N)=C(N)O1 (centres undefined)	-10	-7	-2	1	4

Screening results (PubChem BioAssay)
